# Screening results from PubChem BioAssay.
# The entries come from a sample that favours hits as a whole.
# UPR XBP1 act: adaptive UPR (XBP1) activation. CHO-XBP1 luciferase reporter, IRE1-XBP1 UPR activation, luminescence; percent of tunicamycin response, DMSO as zero. activation, % at 20 µM. hit rate 0.33% among 330,000. AID 463104;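 active = versus positive control, 20 µM dose yields 30% or more activation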;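 also: 100% = tunicamycin at 10 µg/mL and 0% = DMSO only wells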
#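 Material: CHO-XBP1 cells stably carrying IRE1-XBP1-driven luciferase reporter / Amount: 1000 cells per well / Compound: 20 µM, 1% DMSO / Times: 6 h treatment, 37 °C / Detection: luciferase luminescence / Measure: % activation of reporter signal versus tunicamycin and DMSO controls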
# V-ATPase pH: alters yeast V-ATPase proton transport; S. cerevisiae, pHLuorin cytosolic pH fluorescence; response, % at 10 µM; hit rate 0.37% among 350,000; AID 504577; in the data active = response mostly above about 7.3%, no sharp cut-off; inactive = mostly below about 5.4%; also: actives read high
# CHOP inh: inhibitors of CHOP induction in ER stress response; CHO-K1 CHOP-promoter luciferase, tunicamycin-induced, 15-18 h; inhibition, % at 10 µM; hit rate 3.8% among 220,000;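 active = compounds that reduced the stress-induced luciferase reporter signal by more than about 70% of percent inhibition, limit read from the data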;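 also: 0% = tunicamycin plus vehicle and 100% = wells without tunicamycin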
# TbMetRS inhib: blocks T. brucei methionyl-tRNA synthetase activity; purified T. brucei MetRS, ATP depletion, Kinase-Glo luminescence; inhibition, % at 11.9 µM; hit rate 0.4% among 360,000; AID 624268;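 active = inhibition above a per-plate cutoff of the control wells' mean inhibition plus 3 SD, cut at about 5.5% in these data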;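 also: 0% = DMSO wells median and 100% = median of wells with control inhibitor compound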
#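 Measured by: Kinase-Glo luciferase luminescence reporting remaining unconsumed ATP. Material: purified T. brucei MetRS enzyme. Doses: 11.9 µM compound single dose, 0.9% DMSO. Medium: HEPES buffer containing pyrophosphatase, BSA, spermine, DTT. Times: 15 min preincubation, 2 h reaction, all 25 °C. Reagent: methionine, ATP and bulk E. coli tRNA.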
# UPR CHOP act: apoptotic UPR (CHOP) activation; CHO-CHOP luciferase reporter, luminescence; percent of tunicamycin response over DMSO baseline; activation, % at 10 µM; hit rate 0.34% among 330,000; AID 449763;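 active = at 10 µM dose, activation of 40% or more, normalized to positive control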;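 also: 100% = tunicamycin at 10 µg/mL and 0% = DMSO alone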
#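 Assay system: CHO-CHOP cells, stable luciferase reporter of PERK-eIF2a-CHOP signalling / Buffer or medium: F12 plus 10% serum / Compound dosing: one dose, 10 µM in 0.5% DMSO / Times: 6 h compound treatment, 37 °C / Technique: luciferase luminescence / Read-out: % reporter activation, DMSO baseline versus tunicamycin full activation / Benchmarks: tunicamycin and DMSO controls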
# The depositor's hits bear a star; · = not tested or not shown; + = active, no number.
SMILES,UPR XBP1 act,V-ATPase pH,CHOP inh,TbMetRS inhib,UPR CHOP act
CCCCCCCCN1C(=O)[C@H](CC(=O)N2CCSCC2)C[C@@]2(C(=O)OCC)CCCC=C12,·,·,·,-1.6,·
CCN1/C(=C/C=C/c2oc3ccc(-c4ccccc4)cc3[n+]2CC)Oc2ccc(-c3ccccc3)cc21,-7.8,+,107.7*,0.0,-10.2
NC(=O)c1ncn([C@@H]2O[C@H](CNC(=O)[C@H](N)CSCc3ccccc3)[C@@H](O)[C@H]2O)n1,·,-0.6,·,-0.1,·
CC1CC(C)CN(CCOc2cccc(Cl)c2Cl)C1 (stereo not drawn),1.2,-1.1,73.1*,-0.8,1.3
C=CCOc1cccc(C(=O)/C=C2/C(=O)Nc3ccccc32)c1,0.2,-0.6,·,0.9,85.6*
COc1ccc(Cn2c(=S)[nH]c3cc(OC)c(OC)cc3c2=O)cc1,19.9,-0.1,83.3*,-1.0,6.8
Cc1ccc(NC(=O)C2CCCC2)cc1Cl,1.5,3.4,·,-0.5,0.6
O=C(CN1CCCc2ccccc21)NCCc1ccc(Cl)cc1,0.2,-0.1,29.1,-0.3,1.4
CCN(CC)C(=O)CCSc1nnc(-c2ccco2)o1,0.2,-2.5,-20.9,-0.2,1.3
C=CCC(C)(NCc1ccccc1)c1ccc(C)cc1 (stereo not drawn),2.3,4.9,75.2*,-0.6,-0.2
C[C@]12c3[nH]c4cc(-c5ccco5)ccc4c3CCN1C(=O)[C@@H](CC(=O)NCc1ccco1)C[C@@H]2C(=O)N1CCCCC1,1.2,-0.3,·,0.0,3.4
O=c1[nH]c(CSc2nc3ccccc3[nH]2)nc2c1cnn2-c1ccccc1,-2.6,0.1,55.6,-0.2,1.0
O=C(c1cccc(F)c1)N1CCN=C1SCc1cccnc1,-2.2,-3.3,86.2*,0.4,-2.2
C/C(=N\Nc1nc2ccccc2[nH]1)c1ccc2c(c1)OCCO2,12.3,0.0,5.7,2.6,2.9
Cc1ccc2oc(=O)n(CCOc3ccccc3Cl)c2c1,0.2,1.0,92.7*,-0.7,-0.5
O=C(c1ccc(O)cc1)c1ccc(Cl)cc1,2.8,-1.1,82.6*,-1.0,0.6
CC1CC(C)CN(CCOc2ccc(Cl)cc2Cl)C1 (stereo not drawn),-0.3,-1.7,65.0,1.9,-0.7
O=C1NC(c2cccc(OCc3ccccc3)c2)Nc2ccccc21 (stereo not drawn),·,-1.9,·,-0.3,·
O=C(CC(=O)c1ccccc1)Nc1cc(C(F)(F)F)ccc1Cl,0.0,1.6,8.2,-0.4,2.4
COc1ccc(C(=O)COC(=O)c2ccc(OC)c(OC)c2)cc1OC,0.2,-0.5,75.3*,-1.4,0.7
COc1ccc(-c2[nH]ncc2CNCCCSC)cc1F,0.5,14.4*,3.3,-0.4,0.1
CCN(CC)CCN(Cc1cc2cc(C)ccc2[nH]c1=O)C(=O)Nc1ccccc1OC,-5.1,-6.8,1.3,0.3,-4.1
CCC(=O)Nc1ccc(NC(=S)NC(=O)/C=C/c2ccccc2)cc1,-2.5,1.7,91.7*,-1.2,1.2
CCOC(=O)CNc1nc(C(C)(C)C)nc2c1nnn2Cc1ccccc1Cl,0.7,1.6,80.8*,0.0,-1.3
COc1cccc2c1C(=O)O/C2=C/c1ccc2c(c1)OCO2,-9.6,5.8,85.1*,-2.0,1.1
SMILES,UPR XBP1 act,V-ATPase pH,CHOP inh,TbMetRS inhib,UPR CHOP act
COc1ccc(-c2ccc(C(=O)Nc3cccc(C(C)=O)c3)c3occc23)c(C)c1,·,·,·,-0.4,·
Cc1ccc(C)c(S(=O)(=O)N2CCC(c3nc4c(nnn4Cc4ccc(F)cc4)c(=O)[nH]3)CC2)c1,2.2,-2.5,51.9,0.3,-3.1
O=C(COc1ccc(C(=O)NCCc2ccccc2)cc1)Nc1ccccc1,-2.8,4.4,30.8,0.4,0.1
O=C(O)CCC(CNS(=O)(=O)c1ccccc1)C(F)(F)F (stereo not drawn),-1.4,-2.0,-10.4,0.1,-1.6
Cc1cccc(OCC(=O)N/N=C/CC(C)c2ccccc2)c1C (stereo not drawn),-0.4,-0.1,77.5*,-0.8,2.5
O=C(COC(=O)c1ccccc1Nc1ccccc1)Nc1ccccc1,-0.1,0.2,78.0*,0.6,-0.7
S=C(N/N=C/c1ccc(Cl)c(Cl)c1)Nc1ccccc1Cl,22.1,-1.2,54.6,-0.2,7.4
COc1cc(/C=C/C(=O)O)cc(S(=O)(=O)NC2CC2)c1OC,2.0,3.1,18.9,0.4,3.5
CC1(CNC(=O)C(=O)NCC2(C)CO2)CO1 (stereo not drawn),·,1.8,·,0.2,·
CC(C)c1ccc(/C=N/Nc2ccc(C(=O)O)cc2)cc1,-8.0,3.3,84.2*,-0.8,-11.5
CCCc1cc(=O)[nH]c(Nc2ccc3c(c2)OCCO3)n1,-5.7,-0.2,-4.1,0.2,-2.6
CC1CN(Cc2ccco2)C(=S)NC1=O (stereo not drawn),·,-2.0,·,-0.1,·
CS(=O)(=O)c1ccc(C(=O)OCc2nnc(-c3ccc(Cl)cc3)o2)cc1[N+](=O)[O-],2.6,0.1,79.2*,-0.7,2.4
COc1ccc2oc(=Nc3ccccc3)c(-c3nc4ccccc4[nH]3)cc2c1,17.1,-1.0,85.6*,-1.2,17.3
Cc1c2cc(O)c(=O)cc-2oc2cc(O)c(O)cc12,-1.2,205.7*,23.1,0.8,-0.2
COc1ccc(N/C(N)=N/c2nc(C)c(Cc3ccccc3)c(=O)[nH]2)cc1,-3.1,3.0,·,-1.3,0.3
c1ccn2cc(-c3ccc4c(c3)OCCO4)nc2c1,-13.7,-1.6,50.5,-3.8,-7.2
CCCCC1=CC2=C(c3ccco3)C(=O)C(C)(OC(=O)c3ccc(OC)cc3)C(=O)C2=CN1CC1CC1 (stereo not drawn),23.1,-4.9,90.2*,-0.5,32.8
CCN1C(=O)C(=O)N(CC(=O)Nc2cccc(C(F)(F)F)c2)C1=O,0.2,-1.4,·,0.3,-0.9
Cc1nnc(-c2cccc(Br)c2)c2cn(-c3cccc(Br)c3)nc12,1.0,1.5,75.3*,-0.7,0.8
Cc1ccc(-c2cn(S(=O)(=O)c3ccc(C)cc3)nc2N)cc1,-3.0,0.9,79.4*,-0.9,-1.4
Cc1ccc(-c2nc3ccccc3o2)cc1NC(=O)Cc1cccs1,0.4,-4.9,80.2*,0.0,0.0
Cn1c(=S)ccc2ccccc21,-3.2,-1.7,-5.7,0.8,-1.7
C[C@@H]1CN([C@@H](C)CO)C(=O)c2cc(Br)cnc2O[C@H]1CN(C)C(=O)Nc1ccc2c(c1)OCO2,·,3.8,·,0.5,·
COc1cccc(OCCNC(=O)CSc2ccc(C(F)(F)F)cc2[N+](=O)[O-])c1,-1.5,0.6,84.7*,0.0,-0.9
CCOc1ccc(/C=C2\SC(=S)N(CCC(=O)O)C2=O)cc1,-5.7,-0.5,84.0*,-0.7,-8.1
Cc1c(C=O)c2ccccn2c1C(=O)c1ccccc1,1.2,0.0,72.0*,-1.2,-2.4
O=C(CO/N=C/c1ccc(Cl)cc1Cl)NNC(=O)c1cccc(Cl)c1,-1.0,-3.8,73.9*,-0.9,1.6
